Screening data from PubChem BioAssay.
Compounds with a hit are over-represented: about 2.3% of the library has one in this group of screens.
NadD block – NadD (S. aureus) enzyme inhibition; purified NadD enzyme, colorimetric absorbance read-out; inhibition, % at 20 µM; actives 0.78% (n = 360,000); in the data active means inhibition above about 26%
DNMT1 inh – DNMT1 (human) enzyme inhibition; P26358; DNMT1 molecular beacon, Hinp1I cleavage, fluorescence; inhibition (reported as % activation of signal), % at 10 µM; actives 0.83% (n = 360,000); in the data active means inhibition above about 50%
Target sequence (P26358 504-1616 limits assumed): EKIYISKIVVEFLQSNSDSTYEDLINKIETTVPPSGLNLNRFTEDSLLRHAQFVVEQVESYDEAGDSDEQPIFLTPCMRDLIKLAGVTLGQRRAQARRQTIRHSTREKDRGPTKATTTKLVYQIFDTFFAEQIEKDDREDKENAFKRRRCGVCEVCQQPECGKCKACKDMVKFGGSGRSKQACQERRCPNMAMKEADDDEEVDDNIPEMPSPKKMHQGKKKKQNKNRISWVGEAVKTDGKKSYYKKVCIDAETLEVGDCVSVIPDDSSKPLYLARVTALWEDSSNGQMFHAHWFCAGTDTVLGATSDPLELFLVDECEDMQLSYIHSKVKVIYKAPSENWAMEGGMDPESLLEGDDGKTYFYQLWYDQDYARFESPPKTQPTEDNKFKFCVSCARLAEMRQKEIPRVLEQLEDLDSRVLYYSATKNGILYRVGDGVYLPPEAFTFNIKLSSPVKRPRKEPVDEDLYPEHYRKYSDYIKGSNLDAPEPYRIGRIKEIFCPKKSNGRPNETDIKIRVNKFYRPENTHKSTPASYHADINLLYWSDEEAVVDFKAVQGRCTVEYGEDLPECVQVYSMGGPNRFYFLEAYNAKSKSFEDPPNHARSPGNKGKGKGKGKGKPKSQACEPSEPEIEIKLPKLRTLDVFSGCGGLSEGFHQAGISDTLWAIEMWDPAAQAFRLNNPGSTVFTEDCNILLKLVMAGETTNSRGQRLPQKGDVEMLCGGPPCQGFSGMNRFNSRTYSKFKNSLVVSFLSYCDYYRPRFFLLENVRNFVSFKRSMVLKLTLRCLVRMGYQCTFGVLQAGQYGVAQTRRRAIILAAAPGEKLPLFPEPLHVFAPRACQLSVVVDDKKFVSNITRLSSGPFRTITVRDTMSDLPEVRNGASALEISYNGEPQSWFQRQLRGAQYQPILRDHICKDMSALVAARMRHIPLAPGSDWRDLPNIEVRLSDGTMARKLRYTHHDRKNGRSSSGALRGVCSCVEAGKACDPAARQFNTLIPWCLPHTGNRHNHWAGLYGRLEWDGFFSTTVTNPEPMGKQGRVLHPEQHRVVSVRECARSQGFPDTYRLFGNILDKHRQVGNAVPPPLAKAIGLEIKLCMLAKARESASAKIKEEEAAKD
Scp1 inh – inhibitors of human Scp-1 phosphatase. Q9GZU7. Recombinant Scp1, phosphopeptide, malachite green phosphate absorbance. inhibition, % at 20 µM. actives 0.88% (n = 340,000). AID 493091;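 active means inhibition above about 50% at 20 µM, limit read from the data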
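Test system: SCP-1 phosphatase catalytic domain, residues 76-261 | Compound dosing: One concentration, 20 µM, with 1.0% DMSO | Schedule: 45 min room-temperature reaction, 5 min colour, 30 min stabiliser | Detection: Absorbance at 630 nm | Read-out basis: % inhibition of SCP-1 phosphate liberation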
STEP inh – STEP (human) phosphatase inhibition; AID 588621; actives 0.25% (n = 360,000); inhibition, % at 20 µM; P54829; recombinant STEP, OMFP fluorogenic substrate, fluorescence;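 active means inhibition at 20 µM, scaled per plate between control wells, above about 37%, limit read from the data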
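Material: STEP (striatal-enriched tyrosine phosphatase) enzyme, cell-free | Medium: 50 mM Bis-Tris pH 6.0 with 2.5 mM DTT and 0.005% Tween 20 | Read-out: Percent inhibition scaled to no-enzyme and uninhibited-enzyme controls, plate-pattern corrected | Signal: Fluorescence read at 480 nm ex / 540 nm em | Times: 20 min reaction, room temperature, in the dark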
SUMO1 PPI mod – SUMO1-SIM interaction modulation; SUMO1 binding to a labelled peptide, TR-FRET, 1 h; inhibition, % at 20 µM; actives 0.33% (n = 360,000); P63165; in the data active means inhibition above about 37%
LMPTP inh – LMPTP (human) inhibition | inhibition, % at 20 µM | P24666 | actives 0.22% (n = 360,000) | recombinant LMPTP-A, OMFP fluorogenic substrate, fluorescence intensity;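 active means compounds that cut the enzyme signal by at least half of the control window in the single-dose screen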
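test system = LMPTP-A | amount = 0.625 nM LMPTP-A final | reagent = fluorogenic phosphatase substrate OMFP at 400 µM final | incubation = 50 min at room temperature | benchmarks = no-enzyme low control, uninhibited high control | medium = Bis-Tris pH 6.0, DTT, detergent | signal = fluorescence intensity of OMFP turnover product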
DNMT1 interf DR – beacon fluorescence artifact, dose response counter-screen; shares compounds with DNMT1 inh; molecular beacon fluorescence, spectral interference counter-screen; IC50, µM; 200 tested, under 10 active; AID 602382; call rule not given here
DNMT1 inh conf – DNMT1 inhibition confirmation, single concentration; shares compounds with DNMT1 inh; DNMT1 molecular beacon HinP1I cleavage, fluorescence; inhibition, % at 10 µM; actives 8% (n = 2,300);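 active means average inhibition of at least 30% in the single-concentration confirmation test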
DNMT1 interf – beacon fluorescence artifact counter-screen | shares compounds with DNMT1 inh | DNMT1 molecular beacon spectral interference counterscreen, fluorescence 485/520 | activation (fluorescence interference), % at 10 µM | actives 1% (n = 2,300);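 active means activation of at least 30% at 10 µM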;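 further: DNMT1 catalytic domain with a HinP1I cleavage step and a FAM/dabcyl DNA beacon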
Large screens that a line does not name were inactive (follow-up assays come after a bar, where shown).

COc1ccc(/C=N/NC(=O)c2c(-c3ccccc3)noc2C)cc1	none
CCCNC(=O)Cn1c(=O)/c(=C/c2ccc(-c3cccc([N+](=O)[O-])c3)o2)s/c1=C\C(=O)C(C)(C)C	DNMT1 inh 68.1 | DNMT1 inh conf inactive | DNMT1 interf inactive
O=C(Nc1ccc(NC(=O)c2sc3ccccc3c2Cl)cc1Cl)c1ccco1	DNMT1 inh 75 | DNMT1 inh conf inactive | DNMT1 interf inactive
N#CCS(=O)(=O)c1ccccc1	none
O=C1NC(=Nc2ccc3ccccc3c2)S/C1=C/c1ccco1	NadD block 34.1, DNMT1 inh 67.2 | DNMT1 inh conf inactive | DNMT1 interf inactive
CC(C)c1ccc(NC(=O)c2ccc(NS(C)(=O)=O)cc2)cc1	none
O=C(CC[C@H]1O[C@@H](n2ccc(=O)[nH]c2=O)[C@H](O)[C@@H]1O)N1CCN(Cc2cccc3ccccc23)CC1	DNMT1 inh 85 (no result: Scp1 inh) | DNMT1 inh conf inactive | DNMT1 interf inactive
O=C(N/N=C/c1ccc([N+](=O)[O-])cc1)c1cc(-c2ccc3c(c2)OCO3)n[nH]1	DNMT1 inh 50 | DNMT1 inh conf inactive | DNMT1 interf inactive
CN(C)c1cccc(C(=O)OCc2cc(=O)oc3cc(O)ccc23)c1	DNMT1 inh 82, Scp1 inh 62, STEP inh 41 | DNMT1 inh conf inactive | DNMT1 interf inactive
Cc1ccc(C(=O)NCCNc2nc3cc(C)c(C)cc3cc2C)cc1	DNMT1 inh 55.8 | DNMT1 inh conf inactive | DNMT1 interf inactive
Cc1ccc(S(=O)(=O)N(Cc2ccccc2)Cc2ccco2)cc1	none
COC(=O)c1ccc(CSc2nc3scc(-c4cccs4)c3c(=O)[nH]2)o1	NadD block 34.1, DNMT1 inh 80.3 | DNMT1 inh conf inactive | DNMT1 interf inactive
CS(=O)(=O)c1ccc2nc(NC(=O)c3ccc(Cn4cc(Br)cn4)o3)sc2c1	none
Cc1ccc(N=C2NC(=O)/C(=C\c3ccco3)S2)cc1	none
O=C(Nc1ccc(S(=O)(=O)NCc2ccco2)cc1)c1cccc(F)c1	DNMT1 inh 83.5 | DNMT1 inh conf inactive | DNMT1 interf inactive
COc1ccc(NC(=O)NNC(=O)COc2ccc([N+](=O)[O-])c(C)c2)cc1OC	none
O=Cc1ccc(-c2cccc([N+](=O)[O-])c2)o1	none
O=C(COC(=O)c1cc(=O)c2ccccc2o1)NCc1ccc(Cl)cc1	DNMT1 inh 57.4 (no result: Scp1 inh) | DNMT1 inh conf inactive | DNMT1 interf inactive
Cc1ccc(C(=O)NCC(=O)O)o1	none
CCN(C(=O)COC(=O)c1ccc(O)cc1)c1cccc2ccccc12	none
COc1ccc(NC(=O)c2cc(-c3ccco3)nc3ccccc23)cc1	none
O=[N+]([O-])c1cc(/C=N/n2c(-c3ccncc3)n[nH]c2=S)ccc1Cl	DNMT1 inh 54.9 | DNMT1 inh conf inactive | DNMT1 interf inactive
O=C1C2C3C=CC(CC3)C2C(=O)N1c1nccs1 (configuration not stated)	DNMT1 inh 60.5 | DNMT1 inh conf inactive | DNMT1 interf inactive
CS(=O)(=O)N1CCN(C(=O)c2cc(-c3cccs3)nc3ccccc23)CC1	none
O=[N+]([O-])c1ccc(-c2nn(-c3ccccc3)cc2/C=N/n2c(-c3ccncc3)n[nH]c2=S)cc1	DNMT1 inh 56.8 | DNMT1 inh conf inactive | DNMT1 interf inactive
O=c1ccn([C@@H]2O[C@H](CO)[C@@H](O)[C@H]2O)c(=O)[nH]1	DNMT1 inh 81 | DNMT1 inh conf inactive | DNMT1 interf inactive
NS(=O)(=O)c1ccc(-c2ccc(C=C3C(=O)c4ccccc4C3=O)o2)cc1	none
CC(=O)c1sc2nc(-c3ccco3)ccc2c1N	DNMT1 inh 67, Scp1 inh 79 | DNMT1 inh conf inactive | DNMT1 interf inactive
Cc1ccccc1NC(=O)C1Cc2ccccc2CN1C(=O)c1ccco1 (configuration not stated)	none
CCOc1ccc(NC(=O)C2CCN(S(=O)(=O)CC)CC2)cc1	DNMT1 inh 60.0 | DNMT1 inh conf inactive | DNMT1 interf inactive
CCc1cccc(C)c1Nc1nc2ccccc2n2cnnc12	none
CN(CC(=O)Nc1ccccc1Cl)C(=O)COC(=O)c1ccc([N+](=O)[O-])s1	DNMT1 inh 65.1 | DNMT1 inh conf inactive | DNMT1 interf inactive
COc1ccc(NC(=O)CCNC(=O)c2ccco2)c(OC)c1	none
Cc1ccc2cc3c(N)c4c(C)ccc(C)c4nc3nc2c1	DNMT1 inh 72.2 | DNMT1 interf DR inactive | DNMT1 inh conf inactive | DNMT1 interf inactive
CCSc1nnc(NC(=O)C2Cc3ccccc3CN2C(=O)c2ccco2)s1 (configuration not stated)	DNMT1 inh 52.9 | DNMT1 inh conf inactive | DNMT1 interf inactive
COc1ccc(S(=O)(=O)N2CCOCC2)cc1NC(=O)c1cc(C)oc1C	DNMT1 inh 65 | DNMT1 inh conf inactive | DNMT1 interf inactive
COc1ccc(-c2csc(NC(=O)C3CCN(c4ncnc5sc(C)c(C)c45)CC3)n2)cc1OC	none
O=C(/C=C/c1ccc(Br)cc1)c1ccc(NC(=O)c2ccco2)cc1	DNMT1 inh 88 | DNMT1 inh conf inactive | DNMT1 interf inactive
O=[N+]([O-])c1ccc(N/N=C/c2ccc(O)c(O)c2O)c(S(=O)(=O)N2CCOCC2)c1	NadD block 29, DNMT1 inh 62, LMPTP inh 67 | DNMT1 inh conf inactive | DNMT1 interf inactive
CCOCCCNC(=O)/C(C#N)=C/c1ccc([N+](=O)[O-])o1	none
COc1ccccc1NS(=O)(=O)c1cc2c3c(c1)CCN3C(=O)CC2	DNMT1 inh 84.3 | DNMT1 inh conf inactive | DNMT1 interf inactive
Cc1cc(C)cc(CC(=O)N2CCC2(C)C(=O)NS(=O)(=O)c2cccc(F)c2)c1 (configuration not stated)	none (no result: Scp1 inh)
Cc1cccc(N=C2NC(=O)/C(=C/C=C/c3ccco3)S2)c1	NadD block 32.1, DNMT1 inh 85.1 | DNMT1 inh conf inactive | DNMT1 interf inactive
CCOc1ccc(C(=O)NNC(=O)CNC(=O)c2ccc(C)s2)cc1OC	none
CCN(CC)CCn1c2ccccc2c2cnc(N)c(C#N)c21	DNMT1 inh 61 | DNMT1 interf DR inactive | DNMT1 inh conf 38 | DNMT1 interf inactive
Cc1ccc(-n2nc3c(c2NC(=O)c2c(-c4ccccc4Cl)noc2C)CSC3)cc1	none (no result: NadD block, DNMT1 inh, STEP inh, SUMO1 PPI mod, LMPTP inh)
CCn1cc(C(=O)O)c(=O)c2cnc(N3CCN(C(=S)NC(=O)c4ccc(Cl)cc4)CC3)nc21	none (no result: NadD block, DNMT1 inh, STEP inh, SUMO1 PPI mod, LMPTP inh)
